Assay [1] in a line: Ionotropic effect in guinea pig ventricle papillary muscles assessed as lengthening of 90% repolarized cardiac action potential duration time at 10^-6 M by microelectrode technique relative to untreated control (reference value: 132 to 176 APD50 ms). In kind it is functional, Cavia porcellus, Papillary muscle.
Assay [2] in a line: Vasodilatory activity in human vena saphena magna assessed as reduction in phenylephrine-induced smooth muscle contraction at 10 uM. In kind it is functional. The gist of the method: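 Saphenous vein rings came from 37 CABG patients. They were bathed in Tyrode's solution (mM: NaCl 137, KCl 5.4, CaCl2 1.8, MgCl2 0.9, Tris HCl 10, glucose 5; pH 7.4), equilibrated 45–60 min and washed every 15 min. Rings were precontracted with 10^-4 M phenylephrine, then given cumulative test agent at 10^-7 to 10^-4 M. Isometric relaxation was recorded, as means ± SE.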

A short description of assay [3]: Ionotropic effect in guinea pig ventricle papillary muscles assessed as lengthening of 90% repolarized cardiac action potential duration time at 10^-5 M by microelectrode technique relative to untreated control (reference value: 209 to 222 APD50 ms) in presence of 3.1 x 10^-6 M inward rectifier current blocker BaCl2. In kind it is functional, Cavia porcellus.
Assay [4] can be described thus: Ionotropic effect in guinea pig ventricle papillary muscles assessed as lengthening of 10% repolarized cardiac action potential duration time at 10^-4 M by microelectrode technique relative to untreated control (reference value: 52 to 54 APD10 ms) in presence of 3.1 x 10^-6 M inward rectifier current blocker BaCl2. In kind it is functional, Cavia porcellus.
Assay [5] is described as follows: Ionotropic effect in guinea pig ventricle papillary muscles assessed as lengthening of 10% repolarized cardiac action potential duration time at 10^-7 M by microelectrode technique relative to untreated control (reference value: 37 to 47 APD10 ms). In kind it is functional, Cavia porcellus, Papillary muscle.
Assay [6] in a line: Ionotropic effect in guinea pig ventricle papillary muscles assessed as lengthening of 10% repolarized cardiac action potential duration time at 10^-6 M by microelectrode technique relative to untreated control (reference value: 52 to 54 APD10 ms) in presence of 1 x 10^-6 M IKr channel blocker Sotalol. In kind it is functional, Cavia porcellus.
Assay [7] can be described thus: Ionotropic effect in guinea pig ventricle papillary muscles assessed as lengthening of 25% repolarized cardiac action potential duration time at 10^-5 M by microelectrode technique relative to untreated control (reference value: 120 to 131 APD25 ms) in presence of 3.1 x 10^-6 M inward rectifier current blocker BaCl2. In kind it is functional, Cavia porcellus.
The nature of assay [8]: Ionotropic effect in guinea pig ventricle papillary muscles assessed as lengthening of 50% repolarized cardiac action potential duration time at 10^-6 M by microelectrode technique relative to untreated control (reference value: 180 to 192 APD50 ms) in presence of 2 x 10^-5 M KATP channel blocker glibenclamide. In kind it is functional, Cavia porcellus.
Assay [9] in a line: Ionotropic effect in guinea pig right ventricle papillary muscles assessed as contraction force at 10^-7 M by force transduction assay relative to untreated control (reference value: 100%). In kind it is functional, Cavia porcellus, Papillary muscle.
A short description of assay [10]: Ionotropic effect in guinea pig ventricle papillary muscles assessed as lengthening of 25% repolarized cardiac action potential duration time at 10^-5 M by microelectrode technique relative to untreated control (reference value: 120 to 131 APD25 ms) in presence of 1 x 10^-6 M IKr channel blocker Sotalol. In kind it is functional, Cavia porcellus.
A short description of assay [11]: Ionotropic effect in guinea pig ventricle papillary muscles assessed as lengthening of 10% repolarized cardiac action potential duration time at 10^-7 M by microelectrode technique relative to untreated control (reference value: 52 to 54 APD10 ms) in presence of 2 x 10^-5 M KATP channel blocker glibenclamide. In kind it is functional, Cavia porcellus.
A short description of assay [12]: Ionotropic effect in guinea pig ventricle papillary muscles assessed as lengthening of 90% repolarized cardiac action potential duration time at 10^-7 M by microelectrode technique relative to untreated control (reference value: 209 to 222 APD50 ms) in presence of 1 x 10^-6 M IKr channel blocker Sotalol. In kind it is functional, Cavia porcellus.
Assay [13] is described as follows: Ionotropic effect in guinea pig ventricle papillary muscles assessed as lengthening of 25% repolarized cardiac action potential duration time at 10^-4 M by microelectrode technique relative to untreated control (reference value: 120 to 131 APD25 ms) in presence of 2 x 10^-5 M KATP channel blocker glibenclamide. In kind it is functional, Cavia porcellus.
The nature of assay [14]: Ionotropic effect in guinea pig right ventricle papillary muscles assessed as contraction force at 10^-4 M by force transduction assay relative to untreated control (reference value: 100%). In kind it is functional, Cavia porcellus, Papillary muscle.
A short description of assay [15]: Ionotropic effect in guinea pig ventricle papillary muscles assessed as lengthening of 50% repolarized cardiac action potential duration time at 10^-4 M by microelectrode technique relative to untreated control (reference value: 132 to 176 APD50 ms). In kind it is functional, Cavia porcellus, Papillary muscle.
The nature of assay [16]: Ionotropic effect in guinea pig ventricle papillary muscles assessed as lengthening of 25% repolarized cardiac action potential duration time at 10^-6 M by microelectrode technique relative to untreated control (reference value: 120 to 131 APD25 ms) in presence of 1 x 10^-6 M IKr channel blocker Sotalol. In kind it is functional, Cavia porcellus.
Assay [17] can be described thus: Ionotropic effect in guinea pig ventricle papillary muscles assessed as lengthening of 25% repolarized cardiac action potential duration time at 10^-6 M by microelectrode technique relative to untreated control (reference value: 84 to 104 APD25 ms). In kind it is functional, Cavia porcellus, Papillary muscle.
Assay [18] is described as follows: Ionotropic effect in guinea pig ventricle papillary muscles assessed as lengthening of 10% repolarized cardiac action potential duration time at 10^-6 M by microelectrode technique relative to untreated control (reference value: 52 to 54 APD10 ms) in presence of 2 x 10^-5 M KATP channel blocker glibenclamide. In kind it is functional, Cavia porcellus.
The nature of assay [19]: Ionotropic effect in guinea pig right ventricle papillary muscles assessed as contraction force at 10^-5 M by force transduction assay relative to untreated control (reference value: 100%) in presence of 1 x 10^-6 M IKr channel blocker Sotalol. In kind it is functional, Cavia porcellus, Heart right ventricle.
Assay [20] is described as follows: Ionotropic effect in guinea pig ventricle papillary muscles assessed as lengthening of 90% repolarized cardiac action potential duration time at 10^-4 M by microelectrode technique relative to untreated control (reference value: 209 to 222 APD50 ms) in presence of 3.1 x 10^-6 M inward rectifier current blocker BaCl2. In kind it is functional, Cavia porcellus.

A short description of assay [21]: Ionotropic effect in guinea pig ventricle papillary muscles assessed as lengthening of 90% repolarized cardiac action potential duration time at 10^-6 M by microelectrode technique relative to untreated control (reference value: 209 to 222 APD50 ms) in presence of 2 x 10^-5 M KATP channel blocker glibenclamide. In kind it is functional, Cavia porcellus.
The nature of assay [22]: Ionotropic effect in guinea pig ventricle papillary muscles assessed as lengthening of 10% repolarized cardiac action potential duration time at 10^-4 M by microelectrode technique relative to untreated control (reference value: 52 to 54 APD10 ms) in presence of 1 x 10^-6 M IKr channel blocker Sotalol. In kind it is functional, Cavia porcellus.
Assay [23] is described as follows: Ionotropic effect in guinea pig ventricle papillary muscles assessed as lengthening of 50% repolarized cardiac action potential duration time at 10^-5 M by microelectrode technique relative to untreated control (reference value: 132 to 176 APD50 ms). In kind it is functional, Cavia porcellus, Papillary muscle.
A short description of assay [24]: Ionotropic effect in guinea pig right ventricle papillary muscles assessed as contraction force at 10^-6 M by force transduction assay relative to untreated control (reference value: 100%) in presence of 1 x 10^-6 M IKr channel blocker Sotalol. In kind it is functional, Cavia porcellus, Heart right ventricle.

Activity calls are given as the source filed them. No cut-off for these calls is given here.

Regarding `CCCOCCOC(=O)C1=C(C)NC=C([N+](=O)[O-])C1c1ccccc1OC(F)F` (centres undefined), the Time in assay [1] stood at 229 ms; in assay [3], 260.5 ms; in assay [4], 61.36 ms; in [5], 40 ms; in assay [6], 49 ms; in [7] it was 155 ms. Besides, the Time was determined as 219 ms in assay [8]; 133.6 ms in [10]; 59.5 ms in assay [11]; 224.4 ms in [12]; 164.8 ms in assay [13]; 222 ms in assay [15]. In addition, the Time in assay [16] was found to be 132.9 ms; in assay [17] it was 118.6 ms; in assay [18], 59.6 ms; in assay [20], 267.9 ms; in assay [21] it was 247 ms; in assay [22], 55.7 ms. Also, the Time in assay [23] amounted to 205.8 ms. Also, the outcome in assay [2] was Active. Also, the Activity turned out to be 108% in assay [9], 190.8% in assay [14], 100.2% in [19] and 93.6% in [24].

These data come from ChEMBL document CHEMBL2150950, “Effect of 4-aryl-2-methyl-5-nitro-1,4-dihydropyridine-3-carboxylates on the guinea pig papillary muscle and isolated human vena saphena magna that is used for coronary artery bypass grafting” (2011).
